Screening data from PubChem.
Most compounds without a hit are left out; they make up all but 2% or so of the library.
UPR CHOP act: apoptotic UPR (CHOP) activation; 330,000 tested, 0.34% active; activation, % at 10 µM; CHO-CHOP luciferase reporter, luminescence; percent of tunicamycin response over DMSO baseline; AID 449763;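 active = at 10 µM dose, activation of 40% or more, normalized to positive control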;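 note: 100% = tunicamycin at 10 µg/mL and 0% = DMSO alone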
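System: CHO CHOP reporter cells. Amount: 500 cells per well. Buffer or medium: F12 medium, 10% FBS. Compound dosing: one dose, 10 µM in 0.5% DMSO. Incubation: 6 h compound exposure at 37 °C after overnight seeding. Technique: Steady-Glo luciferase luminescence. Benchmarks: tunicamycin and DMSO controls.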
MC4R barr agon: agonists of human melanocortin 4 receptor (MC4R) beta-arrestin | U2OS MC4R beta-arrestin complementation, luminescence; percent of melanotan II response, DMSO zero | activation, % at 8.9 µM | 360,000 tested, 0.98% active | AID 540308 | P32245;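 active = activation above a per-plate cutoff, the mean activation of sample wells on that plate plus 3 SD, cut at about 8% in these data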
Target sequence (P32245 whole entry, looked up): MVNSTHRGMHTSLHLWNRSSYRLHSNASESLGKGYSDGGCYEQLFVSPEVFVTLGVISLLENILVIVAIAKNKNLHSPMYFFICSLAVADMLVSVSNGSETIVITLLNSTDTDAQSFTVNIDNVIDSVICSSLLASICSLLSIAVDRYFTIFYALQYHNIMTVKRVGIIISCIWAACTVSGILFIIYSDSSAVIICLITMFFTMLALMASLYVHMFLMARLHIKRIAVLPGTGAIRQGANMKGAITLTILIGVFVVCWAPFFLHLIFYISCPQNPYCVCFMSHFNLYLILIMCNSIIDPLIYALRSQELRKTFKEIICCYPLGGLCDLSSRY
A1 inh: inhibitors of the anti-apoptotic protein A1, read as caspase activation; 330,000 tested, 0.066% active; MEF A1-2A-BIM cells, Caspase-Glo 3/7 luminescence, 3 h; percent of clofoctol response, vehicle zero; caspase activation, % (no concentration beside the values);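 active = over half of replicate activation scores above 10%, or exactly half above 10 with the replicate mean above 10; inconclusive = replicate mean below 10 yet half the replicates above 10; inactive = over half of replicates below 10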
MC4R antag cAMP: human MC4R antagonism in cAMP assay; MC4R-expressing cells, MTII-stimulated cAMP, LANCE TR-FRET; AID 540295; inhibition, % at 6.5 µM; 360,000 tested, 0.48% active; P32245;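 active = inhibition above its plate's cutoff, the mean of tested wells on that plate plus 3 SD, cut at about 29% in these data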;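 note: 0% = Melanotan II alone and 100% = Melanotan II plus saturating MCL0020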
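Assay system: human MC4R-expressing U2OS cells; reagent: Melanotan II stimulation of cells; dosing: 6.5 µM single dose; timing: compound 30 min, challenge 1 h, detection 1 h; signal: TR-FRET cAMP assay; replicates: one well per compound, no replicates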
XBP1 UPR activ: adaptive UPR (XBP1) activation | AID 463104 | 330,000 tested, 0.33% active | activation, % at 20 µM | CHO-XBP1 luciferase reporter, IRE1-XBP1 UPR activation, luminescence; percent of tunicamycin response, DMSO as zero;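 active = versus positive control, 20 µM dose yields 30% or more activation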;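 note: 100% = tunicamycin at 10 µg/mL and 0% = DMSO only wells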
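Signal: luciferase luminescence; Assay system: CHO-XBP1 luciferase reporter cells; Amount: one thousand reporter cells per well; Dosing: 20 µM single concentration, DMSO 1%; Benchmarks: high control tunicamycin 10 µg/mL final, low control DMSO vehicle only; Schedule: 6 h compound exposure at 37 °C, 5% CO2; Evaluation: percent activation relative to tunicamycin reference.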
UPR XBP1 confirm: adaptive UPR (XBP1) activation, confirmed | shares compounds with XBP1 UPR activ | CHO-XBP1 IRE1-XBP1 luciferase reporter, luminescence | activation, % at 20 µM | 1,000 tested, 63% active | AID 485299;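 active = reporter signal at least 30% of the positive control's activation in two or more of four replicate wells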;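 note: plate controls were DMSO negative control for no effect and tunicamycin 10 µg/mL positive control for full effect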
The depositor's hits bear a star; ? = inconclusive; . = no result shown.

SMILES	UPR CHOP act	MC4R barr agon	A1 inh	MC4R antag cAMP	XBP1 UPR activ	UPR XBP1 confirm
Cc1cc(C(=O)N/N=C/c2ccc(-c3cccc(Br)c3)o2)n[nH]1	9	4	-1	0	32*	4
COc1cccc(NC(=O)N(C)C[C@@H]2OCc3cnnn3CCCC(=O)N([C@H](C)CO)C[C@@H]2C)c1	.	0	.	4	.	.
C[C@@H]1CN([C@H](C)CO)S(=O)(=O)c2ccc(C#CCN(C)C)cc2O[C@@H]1CN(C)Cc1ccccc1F	.	-1	.	7	.	.
COc1ccc2nc(C)cc(N/N=C/c3cccc(OC)c3O)c2c1	11	1	0	14	10	.
Cc1cccc(NC(=O)Nc2ccc(C#N)cc2)n1	7	2	0	10	-2	.
CCOC(=O)N1C2c3ccccc3C(c3ccccc32)N1C(=O)OCC	.	0	.	5	.	.
C[C@H]1CN([C@@H](C)CO)C(=O)CCCn2nncc2CO[C@H]1CN(C)C(=O)C1CCCCC1	.	1	.	-2	.	.
CC(C)(C)c1cc(-c2nc(N)nc(N)n2)c(O)c(C(C)(C)C)c1	0	-1	1	1	58*	30*
CCNC(=O)C1CCCN(C(=O)c2ccc3c(c2)CCO3)CC1 (centres undefined)	.	4	.	5	.	.
C/C(=C\c1ccco1)C1C(C#N)=C(N)Oc2n[nH]c(-c3ccccc3)c21 (centres undefined)	-1	-2	0	-4	2	.
O=[N+]([O-])c1ccccc1/C=C/C=N/n1c(-c2cc(-c3ccccc3)n[nH]2)n[nH]c1=S	0	0	1	7	39*	4
N#Cc1ccccc1OCC(=O)Nc1nc(-c2ccccn2)cs1	.	-2	.	-5	.	.
CCC/C(=N/Nc1ccc(Cl)cc1)c1cnnc(-c2ccccc2)n1	19	.	0	.	66*	28*
O=c1c2ccc(F)cc2sn1-c1ccccc1	.	-2	.	-1	.	.
COc1ccc([N+](=O)[O-])cc1COc1ccc2c(-c3ccccc3)cc(=O)oc2c1	6	-1	0	0	48*	143*
O=C1ON=C(c2ccccc2)/C1=C/c1ccc(O)cc1	10	0	0	25	7	.
CCCN1CCc2c(sc(NC(=O)c3ccc(S(=O)(=O)N(C)c4ccccc4)cc3)c2C(N)=O)C1	3	-3	1	9	40*	5
CCOC(=O)c1ccc(NC(=O)c2nc[nH]c2C(=O)N[C@H](C)CO)cc1	.	0	.	4	.	.
Cc1ccc2c(c1)C(c1ccc(N3CCOCC3)cc1)=NNC(c1cccs1)=N2	-2	-3	0	-1	62*	57*
COc1ccc(S(=O)(=O)N=N/C=C2\C=CC=CN2O)cc1OC	.	1	.	-2	.	.
OC[C@@H]1CN(Cc2ccc(Cl)cc2)C[C@H](n2cnc3c(N4CCCC4)ncnc32)O1	.	2	.	0	.	.
Cc1cc(C)c(S(=O)(=O)Nc2ccc3c4c(cccc24)CC3)c(C)c1	0	1	0	-26	30*	24
COc1cccc(CN(C)C(=O)c2ccc(S(=O)(=O)Nc3ccccc3F)cc2)c1OC	-1	-1	.	4	0	.
C/C(=N/OCc1ccc(Br)cc1)c1ccccn1	3	8.6*	-8	-3	1	.
Cc1ccc(NC(=O)c2cc(S(=O)(=O)N(C)C)ccc2N2CCCC2)cc1F	13	-3	-1	0	39*	64*
SMILES	UPR CHOP act	MC4R barr agon	A1 inh	MC4R antag cAMP	XBP1 UPR activ	UPR XBP1 confirm
CC(C)c1nnc(NC(=O)c2ccc3c(c2)OCO3)s1	-5	-4	-6	6	-10	.
C=CCOc1ccc(-c2nc3c(c(=O)[nH]c(=O)n3CCCC)n2C)cc1Br	4	1	0	-1	39*	26
O=[N+]([O-])c1ccc(-c2nn(-c3ccccc3)cc2/C=N/n2c(-c3cccs3)n[nH]c2=S)cc1	14	2	0	9	41*	29
O=C(NCCC1=CCCCC1)c1ccc(Cl)cc1	1	.	-4	.	-2	.
COCCNc1nc(NCc2cc(-c3ccc(OC)cc3)no2)c2sccc2n1	.	0	.	7	.	.
Cc1ccc(C)c(NC(=S)c2ccc3ccccc3n2)c1	4	3	-4	23	2	.
Oc1ccc2ccccc2c1C=Nc1ccccc1-c1nc2ccccc2[nH]1	26	1	-1	2	37*	5
CCOc1cc(/C=N\Nc2ccc([N+](=O)[O-])cc2)ccc1OCC(=O)Nc1ccc(C)c(C)c1	7	-2	0	1	44*	66*
COc1ccc(NC(=O)CC2C(=O)N(Cc3ccccc3)C(=S)N2CCN2CCOCC2)cc1 (centres undefined)	4	-1	0	18	-1	.
N#Cc1ccc(-c2ccc(F)cc2)nc1Oc1ccccc1	5	7	0	-2	-2	.
C[C@@H]1CN([C@@H](C)CO)C(=O)CCCn2cc(nn2)CO[C@H]1CN(C)S(=O)(=O)c1ccc(Cl)cc1	.	0	.	2	.	.
Cc1cccc(NC(=O)c2nc[nH]c2C(=O)Nc2ccccc2[N+](=O)[O-])c1	13	-1	0	22	30*	42*
COc1ccc(-c2nnc(SCC(=O)Nc3sc4c(c3C#N)CCCC4)n2-c2ccccc2)cc1	-1	0	0	3	35*	61*
CC(=O)Nc1ccc(S(=O)(=O)NN=c2sc3ccccc3n2C)cc1N	.	0	.	0	.	.
COC(=O)c1c(NC(=O)c2nc3ccccc3s2)sc2c1CC(C)(C)NC2(C)C	26	1	1	9	41*	48*
